From ChEMBL document CHEMBL2439973, “Discovery of VU0409106: A negative allosteric modulator of mGlu5 with activity in a mouse model of anxiety” (Bioorg Med Chem Lett, 2013)
Active and inactive are the calls of the source. No cut-off for these calls is given here.

Columns and labels:
Mus musculus [1] = assay: Anxiolytic activity in Harlan CD-1 mouse assessed as inhibition of marble burying behavior at >= 3 mg/kg, ip; type: functional, organism-based; design: dose 3 mg/kg
Method in brief: (§1)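 Marble burying in mice with deep bedding; compound given IP at a range of doses with 15 min pretreatment, n = 8 per dose; marbles buried counted, brain samples collected right after testing for exposure; comparison to vehicle by Dunnett's test.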

Mus musculus [2] = assay: Anxiolytic activity in ip dosed Harlan CD-1 mouse assessed as inhibition of marble burying behavior; type: functional, organism-based; method in brief: as §1
[3] = target: Sodium-dependent noradrenaline transporter (Homo sapiens) (UniProt P23975); assay: Displacement of [125I]-RTI-55 from human recombinant NET expressed in MDCK cells at 10 uM relative to control; type: cell-based
Method in brief: (§2)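 Tested once at 10 μM in a commercial radioligand binding panel of 68 GPCRs, ion channels, kinases and transporters. Activity is given as displacement of each radioligand relative to control.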

Rattus norvegicus [4] = species: Rattus norvegicus; assay: Displacement of [125I]-Triiodothyronine from thyroid hormone receptor in rat liver at 10 uM relative to control; method in brief: as §2
[5] = target: Sigma non-opioid intracellular receptor 1 (Homo sapiens) (UniProt Q99720); assay: Displacement of [3H]-Haloperidol from sigma1 receptor in human Jurkat cells at 10 uM relative to control; type: cell-based; method in brief: as §2
[6] = target: 5-hydroxytryptamine receptor 1A (Homo sapiens) (UniProt P08908); assay: Displacement of [3H]-8-OH-DPAT from human recombinant 5-HT1A receptor expressed in CHO-K1 cells at 10 uM relative to control; type: cell-based; method in brief: as §2
Oryctolagus cuniculus = species: Oryctolagus cuniculus; assay: Displacement of [3H]-alpha,beta-Methylene-ATP from purinergic P2x receptor in rabbit urinary bladder at 10 uM relative to control
[7] = target: Neuropeptide Y receptor type 1 (Homo sapiens) (UniProt P25929); assay: Displacement of [125I]-Peptide YY from neuropeptide Y Y1 receptor in human SK-N-MC cells at 10 uM relative to control; type: cell-based; method in brief: as §2
[8] = target: Neuropeptide Y receptor type 2 (Homo sapiens) (UniProt P49146); assay: Displacement of [125I]-Peptide YY from neuropeptide Y Y2 receptor in human KAN-TS cells at 10 uM relative to control; type: cell-based; method in brief: as §2
[9] = target: Muscarinic acetylcholine receptor M1 (Homo sapiens) (UniProt P11229); assay: Displacement of [3H]-N-Methylscopolamine from human recombinant muscarinic M1 receptor expressed in CHO-K1 cells at 10 uM relative to control; type: cell-based; method in brief: as §2
[10] = target: Muscarinic acetylcholine receptor M3 (Homo sapiens) (UniProt P20309); assay: Displacement of [3H]-N-Methylscopolamine from human recombinant muscarinic M3 receptor expressed in CHO-K1 cells at 10 uM relative to control; type: cell-based; method in brief: as §2
[11] = target: Muscarinic acetylcholine receptor M2 (Homo sapiens) (UniProt P08172); assay: Displacement of [3H]-N-Methylscopolamine from human recombinant muscarinic M2 receptor expressed in CHO-K1 cells at 10 uM relative to control; type: cell-based; method in brief: as §2
[12] = target: Cysteinyl leukotriene receptor 1 (Homo sapiens) (UniProt Q9Y271); assay: Displacement of [3H]-LTD4 from human recombinant leukotriene cysteinyl CysLT1 receptor expressed in CHO-K1 cells at 10 uM relative to control; type: cell-based; method in brief: as §2
Mus musculus [13] = species: Mus musculus; assay: Displacement of [125I]-Interleukin-1beta from IL-1 receptor in mouse 3T3-SWISS cells at 10 uM relative to control; type: cell-based; method in brief: as §2
[14] = target: Histamine H2 receptor (Homo sapiens) (UniProt P25021); assay: Displacement of [125I]-Aminopotentidine from human recombinant histamine H2 receptor expressed in CHO-K1 cells at 10 uM relative to control; type: cell-based; method in brief: as §2
[15] = target: Glutamate NMDA receptor (Rattus norvegicus) (UniProt P35439+Q00959+Q00960+Q00961+Q62645+Q8VHN2+Q9R1M7); assay: Displacement of [3H]-MDL 105,519 from NMDA receptor glycine binding site in rat cerebral cortex at 10 uM relative to control; type: tissue-based; method in brief: as §2
[16] = target: Endothelin receptor type B (Homo sapiens) (UniProt P24530); assay: Displacement of [125I]-Endothelin-1 from human recombinant ETB receptor expressed in CHO-K1 cells at 10 uM relative to control; type: cell-based; method in brief: as §2
Rattus norvegicus [17] = species: Rattus norvegicus; assay: Displacement of [125I]-Omega-Conotoxin GVIA from N-type calcium channel in rat frontal brain at 10 uM relative to control; method in brief: as §2
Rattus norvegicus [18] = species: Rattus norvegicus; assay: Displacement of [3H]-Nitrendipine from L-type calcium channel dihydropyridine binding site in rat cerebral cortex at 10 uM relative to control; type: tissue-based; method in brief: as §2
[19] = target: B2 bradykinin receptor (Homo sapiens) (UniProt P30411); assay: Displacement of [3H]-Bradykinin from human recombinant bradykinin B2 receptor expressed in rat Chem-1 cells at 10 uM relative to control; type: cell-based; method in brief: as §2
[20] = target: Alpha-1A adrenergic receptor (Rattus norvegicus) (UniProt P43140); assay: Displacement of [3H]-Prazosin from adrenergic alpha1A receptor in rat submaxillary gland at 10 uM relative to control; type: tissue-based
[21] = target: Adenosine receptor A1 (Homo sapiens) (UniProt P30542); assay: Displacement of [3H]-DPCPX from human recombinant adenosine A1 receptor expressed in CHO cells at 10 uM relative to control; type: cell-based; method in brief: as §2
[22] = target: Adenosine receptor A2a (Homo sapiens) (UniProt P29274); assay: Displacement of [3H]-CGS-21680 from human recombinant adenosine A2A receptor expressed in HEK293 cells at 10 uM relative to control; type: cell-based; method in brief: as §2
[23] = target: Adenosine receptor A3 (Homo sapiens) (UniProt P0DMS8); assay: Displacement of [125I]-AB-MECA from human recombinant adenosine A3 receptor expressed in CHO-K1 cells at 10 uM relative to control; type: cell-based; method in brief: as §2
[24] = target: Metabotropic glutamate receptor 6 (Rattus norvegicus) (UniProt P35349); assay: Allosteric modulation of rat mGlu6 receptor expressed in HEK293 cells coexpressing G protein-activated inward rectifier potassium channel assessed as effect on glutamate-induced thallium flux at 10 uM; type: cell-based
[25] = target: Metabotropic glutamate receptor 4 (Rattus norvegicus) (UniProt P31423); assay: Allosteric modulation of rat mGlu4 receptor expressed in HEK293 cells coexpressing G protein-activated inward rectifier potassium channel assessed as effect on glutamate-induced thallium flux at 10 uM; type: cell-based
[26] = target: Metabotropic glutamate receptor 3 (Rattus norvegicus) (UniProt P31422); assay: Allosteric modulation of rat mGlu3 receptor expressed in HEK293 cells coexpressing G protein-activated inward rectifier potassium channel assessed as effect on glutamate-induced thallium flux at 10 uM; type: cell-based
[27] = target: Metabotropic glutamate receptor 2 (Rattus norvegicus) (UniProt P31421); assay: Allosteric modulation of rat mGlu2 receptor expressed in HEK293 cells coexpressing G protein-activated inward rectifier potassium channel assessed as effect on glutamate-induced thallium flux at 10 uM; type: cell-based
Brain [28] = assay: Tmax in CD-1 mouse brain at 10 mg/kg, ip by LC-MS/MS analysis; type: ADME, organism-based; design: dose 10 mg/kg, route intraperitoneal; conditions: in vivo
Plasma [29] = assay: Cmax in CD-1 mouse plasma at 10 mg/kg, ip by LC-MS/MS analysis; type: ADME, organism-based; design: dose 10 mg/kg, route intraperitoneal; conditions: in vivo
Plasma [30] = assay: Tmax in CD-1 mouse plasma at 10 mg/kg, ip by LC-MS/MS analysis; type: ADME, organism-based; design: dose 10 mg/kg, route intraperitoneal; conditions: in vivo
Brain [31] = assay: Fraction unbound in mouse brain homogenates by equilibrium dialysis technique; type: ADME, tissue-based; conditions: brain homogenate

Sequence of Metabotropic glutamate receptor 6 (Rattus norvegicus) (P35349 whole entry): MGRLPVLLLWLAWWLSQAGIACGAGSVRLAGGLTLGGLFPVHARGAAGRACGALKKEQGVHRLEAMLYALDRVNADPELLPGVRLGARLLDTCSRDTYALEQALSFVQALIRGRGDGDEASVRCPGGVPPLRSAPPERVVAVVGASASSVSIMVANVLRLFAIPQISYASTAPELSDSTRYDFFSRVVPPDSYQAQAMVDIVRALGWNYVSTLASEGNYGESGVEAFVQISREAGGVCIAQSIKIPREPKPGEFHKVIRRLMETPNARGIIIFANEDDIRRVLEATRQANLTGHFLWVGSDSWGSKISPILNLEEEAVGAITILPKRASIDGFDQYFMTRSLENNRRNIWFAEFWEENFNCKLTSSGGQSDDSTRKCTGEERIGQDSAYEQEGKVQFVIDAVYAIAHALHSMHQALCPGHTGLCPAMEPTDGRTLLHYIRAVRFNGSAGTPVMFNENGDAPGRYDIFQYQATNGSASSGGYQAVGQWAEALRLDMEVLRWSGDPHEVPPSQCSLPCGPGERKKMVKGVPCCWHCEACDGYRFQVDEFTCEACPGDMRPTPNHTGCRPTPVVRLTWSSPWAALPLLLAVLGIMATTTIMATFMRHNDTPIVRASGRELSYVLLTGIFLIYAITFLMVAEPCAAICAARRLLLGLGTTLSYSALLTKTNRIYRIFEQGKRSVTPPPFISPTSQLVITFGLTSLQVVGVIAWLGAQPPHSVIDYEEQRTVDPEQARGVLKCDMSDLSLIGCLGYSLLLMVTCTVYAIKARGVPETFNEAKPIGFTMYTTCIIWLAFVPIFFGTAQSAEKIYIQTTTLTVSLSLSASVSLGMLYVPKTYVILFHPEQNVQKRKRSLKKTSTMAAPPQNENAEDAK
Sequence of Histamine H2 receptor (Homo sapiens) (P25021 whole entry): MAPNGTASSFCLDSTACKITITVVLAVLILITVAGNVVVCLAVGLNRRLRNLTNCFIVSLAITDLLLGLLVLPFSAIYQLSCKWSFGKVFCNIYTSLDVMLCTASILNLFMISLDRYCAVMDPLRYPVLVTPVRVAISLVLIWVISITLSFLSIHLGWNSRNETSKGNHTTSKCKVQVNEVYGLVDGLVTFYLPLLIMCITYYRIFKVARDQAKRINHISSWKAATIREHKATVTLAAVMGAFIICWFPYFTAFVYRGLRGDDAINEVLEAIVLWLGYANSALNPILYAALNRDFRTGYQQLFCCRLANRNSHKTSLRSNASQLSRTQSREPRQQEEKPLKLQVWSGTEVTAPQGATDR
Sequence of Adenosine receptor A1 (Homo sapiens) (P30542 whole entry): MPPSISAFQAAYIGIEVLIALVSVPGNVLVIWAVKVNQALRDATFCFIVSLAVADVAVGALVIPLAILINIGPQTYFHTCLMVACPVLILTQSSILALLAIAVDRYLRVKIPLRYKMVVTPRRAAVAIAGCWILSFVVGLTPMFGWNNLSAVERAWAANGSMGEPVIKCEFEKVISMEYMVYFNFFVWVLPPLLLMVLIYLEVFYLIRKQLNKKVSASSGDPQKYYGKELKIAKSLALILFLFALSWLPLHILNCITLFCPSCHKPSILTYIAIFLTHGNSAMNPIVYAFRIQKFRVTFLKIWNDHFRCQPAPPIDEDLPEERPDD
Sequence of Muscarinic acetylcholine receptor M2 (Homo sapiens) (P08172 whole entry): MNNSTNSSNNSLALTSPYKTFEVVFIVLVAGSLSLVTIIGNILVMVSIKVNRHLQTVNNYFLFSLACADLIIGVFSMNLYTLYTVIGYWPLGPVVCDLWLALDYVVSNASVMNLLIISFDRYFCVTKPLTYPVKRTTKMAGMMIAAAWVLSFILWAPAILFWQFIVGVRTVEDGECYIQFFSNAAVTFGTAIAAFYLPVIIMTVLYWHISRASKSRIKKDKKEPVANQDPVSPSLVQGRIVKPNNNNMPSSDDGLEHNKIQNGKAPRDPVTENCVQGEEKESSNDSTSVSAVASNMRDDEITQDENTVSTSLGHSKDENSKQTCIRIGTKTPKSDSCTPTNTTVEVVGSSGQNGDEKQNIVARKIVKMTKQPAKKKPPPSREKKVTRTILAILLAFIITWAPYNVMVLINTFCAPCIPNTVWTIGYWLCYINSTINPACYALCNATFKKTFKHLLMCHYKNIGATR
Sequence of Neuropeptide Y receptor type 1 (Homo sapiens) (P25929 whole entry): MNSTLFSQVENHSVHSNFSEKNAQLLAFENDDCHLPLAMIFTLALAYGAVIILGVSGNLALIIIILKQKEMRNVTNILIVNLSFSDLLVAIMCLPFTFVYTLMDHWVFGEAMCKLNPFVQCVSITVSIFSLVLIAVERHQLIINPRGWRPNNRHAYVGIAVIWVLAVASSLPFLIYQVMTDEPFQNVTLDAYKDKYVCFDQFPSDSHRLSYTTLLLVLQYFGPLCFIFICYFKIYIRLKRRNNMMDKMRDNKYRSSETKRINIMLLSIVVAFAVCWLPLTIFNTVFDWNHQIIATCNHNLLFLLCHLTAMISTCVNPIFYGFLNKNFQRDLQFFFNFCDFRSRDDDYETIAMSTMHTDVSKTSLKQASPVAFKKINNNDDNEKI
Sequence of Adenosine receptor A3 (Homo sapiens) (P0DMS8 whole entry): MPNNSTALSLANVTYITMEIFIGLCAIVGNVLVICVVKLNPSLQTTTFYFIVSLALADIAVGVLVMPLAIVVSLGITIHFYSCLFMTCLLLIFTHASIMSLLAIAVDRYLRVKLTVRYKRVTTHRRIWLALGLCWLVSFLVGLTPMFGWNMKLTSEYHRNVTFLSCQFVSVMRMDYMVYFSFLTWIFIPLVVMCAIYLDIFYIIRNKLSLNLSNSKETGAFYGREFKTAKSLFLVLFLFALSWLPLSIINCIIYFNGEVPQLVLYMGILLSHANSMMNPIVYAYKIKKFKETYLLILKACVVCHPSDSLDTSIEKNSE
Sequence of Sodium-dependent noradrenaline transporter (Homo sapiens) (P23975 whole entry): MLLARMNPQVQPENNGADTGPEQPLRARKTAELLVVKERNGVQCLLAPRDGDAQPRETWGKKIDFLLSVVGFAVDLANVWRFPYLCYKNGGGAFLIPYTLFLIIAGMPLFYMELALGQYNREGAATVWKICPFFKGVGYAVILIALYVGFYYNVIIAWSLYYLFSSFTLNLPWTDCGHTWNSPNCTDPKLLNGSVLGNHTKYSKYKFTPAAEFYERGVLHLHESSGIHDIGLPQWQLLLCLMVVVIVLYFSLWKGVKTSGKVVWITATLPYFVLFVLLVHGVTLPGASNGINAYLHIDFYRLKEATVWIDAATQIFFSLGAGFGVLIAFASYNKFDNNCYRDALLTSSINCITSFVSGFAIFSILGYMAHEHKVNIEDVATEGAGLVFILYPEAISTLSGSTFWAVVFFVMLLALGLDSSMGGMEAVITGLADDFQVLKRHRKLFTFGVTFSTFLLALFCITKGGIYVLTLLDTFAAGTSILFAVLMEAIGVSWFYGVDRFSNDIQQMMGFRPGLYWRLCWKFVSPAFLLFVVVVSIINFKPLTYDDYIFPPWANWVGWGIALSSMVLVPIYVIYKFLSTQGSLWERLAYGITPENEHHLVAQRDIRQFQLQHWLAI
Sequence of Sigma non-opioid intracellular receptor 1 (Homo sapiens) (Q99720 whole entry): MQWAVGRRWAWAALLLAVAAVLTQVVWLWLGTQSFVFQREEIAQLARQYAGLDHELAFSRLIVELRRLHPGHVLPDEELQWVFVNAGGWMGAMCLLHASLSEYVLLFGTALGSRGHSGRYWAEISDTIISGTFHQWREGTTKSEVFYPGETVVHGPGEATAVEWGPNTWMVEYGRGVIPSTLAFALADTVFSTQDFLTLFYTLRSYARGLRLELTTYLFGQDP
Sequence of Adenosine receptor A2a (Homo sapiens) (P29274 whole entry): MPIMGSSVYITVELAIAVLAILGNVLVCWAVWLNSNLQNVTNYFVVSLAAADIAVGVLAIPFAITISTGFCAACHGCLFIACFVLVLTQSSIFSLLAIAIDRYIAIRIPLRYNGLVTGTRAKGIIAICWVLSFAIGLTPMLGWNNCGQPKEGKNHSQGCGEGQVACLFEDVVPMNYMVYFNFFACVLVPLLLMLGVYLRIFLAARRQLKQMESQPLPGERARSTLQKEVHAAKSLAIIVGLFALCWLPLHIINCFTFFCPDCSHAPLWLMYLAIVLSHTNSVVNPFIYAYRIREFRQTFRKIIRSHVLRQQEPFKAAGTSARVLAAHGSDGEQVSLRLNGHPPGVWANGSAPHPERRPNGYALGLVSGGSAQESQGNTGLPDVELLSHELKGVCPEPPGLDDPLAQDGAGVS
Sequence of Metabotropic glutamate receptor 3 (Rattus norvegicus) (P31422 23-879 limits assumed): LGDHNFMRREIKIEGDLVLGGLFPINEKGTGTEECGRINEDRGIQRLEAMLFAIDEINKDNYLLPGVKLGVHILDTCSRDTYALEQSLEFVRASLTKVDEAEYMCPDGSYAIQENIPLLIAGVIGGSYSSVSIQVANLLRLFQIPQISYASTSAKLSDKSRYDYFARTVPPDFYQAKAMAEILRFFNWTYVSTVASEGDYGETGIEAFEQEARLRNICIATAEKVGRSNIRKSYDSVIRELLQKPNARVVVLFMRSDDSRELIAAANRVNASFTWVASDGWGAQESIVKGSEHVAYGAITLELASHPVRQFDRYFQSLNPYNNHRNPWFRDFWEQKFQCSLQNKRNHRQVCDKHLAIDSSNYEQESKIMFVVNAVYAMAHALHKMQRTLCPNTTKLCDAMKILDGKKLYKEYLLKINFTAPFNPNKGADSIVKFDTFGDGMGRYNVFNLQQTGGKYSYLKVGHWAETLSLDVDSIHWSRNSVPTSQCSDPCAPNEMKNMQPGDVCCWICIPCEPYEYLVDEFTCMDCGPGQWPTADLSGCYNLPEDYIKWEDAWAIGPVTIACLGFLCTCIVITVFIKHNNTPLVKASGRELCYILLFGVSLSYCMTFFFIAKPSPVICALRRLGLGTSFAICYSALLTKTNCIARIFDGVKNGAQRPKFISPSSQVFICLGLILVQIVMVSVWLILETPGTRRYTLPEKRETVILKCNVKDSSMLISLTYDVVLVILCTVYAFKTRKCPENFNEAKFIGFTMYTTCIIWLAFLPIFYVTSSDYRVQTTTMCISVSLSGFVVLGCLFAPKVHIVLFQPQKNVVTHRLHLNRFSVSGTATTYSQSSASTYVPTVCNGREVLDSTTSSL

`Cc1csc(NC(=O)c2cc(F)cc(Oc3cncnc3)c2)n1` was tested, and the inhibition (Mus musculus [1]) was “Active”, the inhibition (Mus musculus [2]) was “Dose-dependent effect” and the inhibition [3] was greater than 35%. For the same compound, the inhibition (Rattus norvegicus [4]) was greater than 35%, the inhibition [5] was greater than 35% and the inhibition [6] was greater than 35%. The inhibition (Oryctolagus cuniculus) was greater than 35%, the inhibition [7] was greater than 35% and the inhibition [8] was greater than 35%. The inhibition [9] was greater than 35%, the inhibition [10] was greater than 35% and the inhibition [11] was greater than 35%. For the same compound, the inhibition [12] was greater than 35%, the inhibition (Mus musculus [13]) was greater than 35% and the inhibition [14] was greater than 35%. It also gave an inhibition [15] greater than 35%, an inhibition [16] greater than 35% and an inhibition (Rattus norvegicus [17]) greater than 35%. It also gave an inhibition (Rattus norvegicus [18]) greater than 35%, an inhibition [19] greater than 35% and an inhibition [20] greater than 35%. The inhibition [21] was greater than 35%, the inhibition [22] was greater than 35% and the inhibition [23] was greater than 35%. For the same compound, the Activity [24] was “inactive”, the Activity [25] was “inactive” and the Activity [26] was “inactive”. The Activity [27] was “inactive”, the Tmax (Brain [28]) was 15 min and the Cmax (Plasma [29]) was 1450 ng/mL. For the same compound, the Tmax (Plasma [30]) was 15 min and the Fu (Brain [31]) was 0.082.
